Data from ChEMBL document CHEMBL1156006, “Potent and cellularly active 4-aminoimidazole inhibitors of cyclin-dependent kinase 5/p25 for the treatment of Alzheimer's disease” (Bioorg Med Chem Lett, 2009).

Assays:
[1] = molecular target: T1, Cyclin-dependent kinase 2/cyclin A (Homo sapiens) (UniProt P24941+P20248+P78396); experiment: Inhibition of CDK2/cyclin A at 1 uM by scintillation proximity assay; assay type: protein-complex assay
[2] = Selectivity ratio, IC50 for CDK2/cyclin E over IC50 for CDK5/p25
[3] = molecular target: Casein kinase I isoform delta (Homo sapiens) (UniProt P48730); experiment: Inhibition of CK1delta at 10 uM by scintillation proximity assay
Casein kinase I isoform delta (Homo sapiens), sequence (P48730 whole entry, looked up, canonical isoform): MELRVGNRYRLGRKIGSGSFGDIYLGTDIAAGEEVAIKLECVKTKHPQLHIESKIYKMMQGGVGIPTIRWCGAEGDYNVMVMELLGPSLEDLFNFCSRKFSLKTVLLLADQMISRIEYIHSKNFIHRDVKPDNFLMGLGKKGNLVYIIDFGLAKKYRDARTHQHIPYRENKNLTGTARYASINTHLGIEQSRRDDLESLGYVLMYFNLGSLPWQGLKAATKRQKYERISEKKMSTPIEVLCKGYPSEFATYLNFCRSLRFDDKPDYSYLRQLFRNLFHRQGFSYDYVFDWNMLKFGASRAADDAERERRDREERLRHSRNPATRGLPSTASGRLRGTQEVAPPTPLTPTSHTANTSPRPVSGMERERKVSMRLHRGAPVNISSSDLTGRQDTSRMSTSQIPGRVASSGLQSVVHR

[4] = molecular target: Mitogen-activated protein kinase 1 (Homo sapiens) (UniProt P28482); experiment: Inhibition of MAPK1/ERK2 at 10 uM by scintillation proximity assay
Mitogen-activated protein kinase 1 (Homo sapiens), sequence (P28482 whole entry): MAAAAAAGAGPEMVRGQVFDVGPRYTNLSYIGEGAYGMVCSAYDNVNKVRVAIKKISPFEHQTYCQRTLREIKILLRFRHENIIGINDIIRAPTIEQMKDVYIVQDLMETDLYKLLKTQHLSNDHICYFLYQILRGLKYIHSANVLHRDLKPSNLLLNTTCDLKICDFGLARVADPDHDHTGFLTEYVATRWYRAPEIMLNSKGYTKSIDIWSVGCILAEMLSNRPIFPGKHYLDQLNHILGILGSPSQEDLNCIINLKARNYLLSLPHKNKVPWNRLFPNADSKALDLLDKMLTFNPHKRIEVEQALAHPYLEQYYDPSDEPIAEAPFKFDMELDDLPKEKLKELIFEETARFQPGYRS
In short: (§1)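 Single-concentration profiling by scintillation proximity assay across a 20-kinase panel, including AMPK, GSK3b, MAPK1 and PHK. Compound was tested at 10, with ATP at the Km of each kinase.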

[5] = molecular target: Dual specificity protein kinase CLK1 (Homo sapiens) (UniProt P49759); experiment: Inhibition of CLK1 at 10 uM by scintillation proximity assay
Dual specificity protein kinase CLK1 (Homo sapiens), sequence (P49759 whole entry, looked up, canonical isoform): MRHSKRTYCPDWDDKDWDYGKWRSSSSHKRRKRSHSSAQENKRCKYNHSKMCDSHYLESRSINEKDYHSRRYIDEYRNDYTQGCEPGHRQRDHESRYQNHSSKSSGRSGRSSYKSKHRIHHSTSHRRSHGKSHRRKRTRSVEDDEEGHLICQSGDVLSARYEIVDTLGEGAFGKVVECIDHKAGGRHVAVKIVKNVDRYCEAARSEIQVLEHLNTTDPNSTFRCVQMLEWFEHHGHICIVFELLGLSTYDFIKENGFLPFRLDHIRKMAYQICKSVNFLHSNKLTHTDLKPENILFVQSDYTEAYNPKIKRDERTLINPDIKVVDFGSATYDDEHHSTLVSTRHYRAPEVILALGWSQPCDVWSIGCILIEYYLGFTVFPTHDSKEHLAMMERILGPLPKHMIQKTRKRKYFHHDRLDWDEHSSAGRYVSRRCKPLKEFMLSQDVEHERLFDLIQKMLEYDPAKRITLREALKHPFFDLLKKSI

[6] = molecular target: Glycogen synthase kinase-3 beta (Homo sapiens) (UniProt P49841); experiment: Inhibition of GSK3-beta at 10 uM by scintillation proximity assay; in short: as §1
Glycogen synthase kinase-3 beta (Homo sapiens), sequence (P49841 whole entry, looked up): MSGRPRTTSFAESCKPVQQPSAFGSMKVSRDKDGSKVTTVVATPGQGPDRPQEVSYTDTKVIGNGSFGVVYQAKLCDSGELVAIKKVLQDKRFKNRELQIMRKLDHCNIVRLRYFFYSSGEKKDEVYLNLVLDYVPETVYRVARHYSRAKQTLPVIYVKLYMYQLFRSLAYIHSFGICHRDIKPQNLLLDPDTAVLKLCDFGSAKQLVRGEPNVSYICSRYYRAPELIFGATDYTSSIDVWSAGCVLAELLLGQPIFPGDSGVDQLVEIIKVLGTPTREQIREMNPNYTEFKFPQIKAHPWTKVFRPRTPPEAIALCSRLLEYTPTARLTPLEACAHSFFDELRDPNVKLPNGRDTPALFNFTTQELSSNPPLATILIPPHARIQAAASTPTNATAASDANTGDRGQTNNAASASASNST

[7] = molecular target: Glycogen synthase kinase-3 beta (Homo sapiens) (UniProt P49841); experiment: Inhibition of GSK3-beta at 1 uM by scintillation proximity assay
[8] = molecular target: T1, Cyclin-dependent kinase 2/cyclin A (Homo sapiens); experiment: Inhibition of CDK2/cyclin A at 10 uM by scintillation proximity assay; assay type: protein-complex assay
[9] = molecular target: Mitogen-activated protein kinase 1 (Homo sapiens) (UniProt P28482); experiment: Inhibition of MAPK1/ERK2 at 1 uM by scintillation proximity assay
[10] = molecular target: T2, Cyclin-dependent kinase 5/CDK5 activator 1 (Homo sapiens, UniProt Q00535); experiment: Inhibition of CDK5/p25 by scintillation proximity assay; assay type: protein-complex assay
T2 sequence (Q00535 whole entry): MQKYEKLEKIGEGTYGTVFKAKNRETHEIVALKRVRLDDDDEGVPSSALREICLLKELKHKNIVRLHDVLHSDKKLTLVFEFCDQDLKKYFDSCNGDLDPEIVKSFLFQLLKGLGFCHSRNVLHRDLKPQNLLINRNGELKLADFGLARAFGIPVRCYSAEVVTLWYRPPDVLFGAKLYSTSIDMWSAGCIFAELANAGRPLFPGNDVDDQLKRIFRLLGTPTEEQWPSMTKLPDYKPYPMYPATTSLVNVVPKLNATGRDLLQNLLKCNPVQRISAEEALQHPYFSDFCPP
T2 sequence (Q15078 whole entry, further chain): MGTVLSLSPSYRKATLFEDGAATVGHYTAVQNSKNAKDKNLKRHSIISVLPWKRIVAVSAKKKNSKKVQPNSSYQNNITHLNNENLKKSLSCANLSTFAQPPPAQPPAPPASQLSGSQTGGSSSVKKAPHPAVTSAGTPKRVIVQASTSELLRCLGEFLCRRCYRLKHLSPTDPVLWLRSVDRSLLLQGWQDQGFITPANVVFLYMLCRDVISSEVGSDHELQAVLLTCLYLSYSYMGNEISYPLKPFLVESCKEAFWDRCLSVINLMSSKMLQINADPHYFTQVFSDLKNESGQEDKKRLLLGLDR

[11] = molecular target: Dual specificity protein kinase CLK1 (Homo sapiens) (UniProt P49759); experiment: Inhibition of CLK1 at 1 uM by scintillation proximity assay
[12] = molecular target: Casein kinase I isoform delta (Homo sapiens) (UniProt P48730); experiment: Inhibition of CK1delta at 1 uM by scintillation proximity assay
[13] = Ratio of drug level from brain to plasma in FV/B mouse at 2 mg/kg, sc after 1 hr
[14] = Drug level in FV/B mouse brain at 2 mg/kg, sc after 1 hr; assay type: ADME, organism-based; parameters: dose 2 mg/kg, route subcutaneous; settings: read-out: Drug uptake
[15] = Plasma concentration in FV/B mouse at 2 mg/kg, sc after 1 hr; assay type: ADME, organism-based; parameters: dose 2 mg/kg, route subcutaneous
[16] = Drug level in MDR1A/1B knockout mouse brain at 2 mg/kg, sc after 1 hr; assay type: ADME, organism-based; parameters: dose 2 mg/kg, route subcutaneous; settings: read-out: Drug uptake
[17] = Ratio of drug level from brain to plasma in MDR1A/1B knockout mouse at 2 mg/kg, sc after 1 hr
[18] = Plasma concentration in MDR1A/1B knockout mouse at 2 mg/kg, sc after 1 hr; assay type: ADME, organism-based; parameters: dose 2 mg/kg, route subcutaneous
[19] = molecular target: T2, Cyclin-dependent kinase 5/CDK5 activator 1; experiment: Inhibition of human CDK5/p25 expressed in CHO cells after 2 hrs by whole cell assay; assay type: cell-based
In short: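 The cell line carries doxycycline-regulated CDK5, p25 and tau transgenes and was kept uninduced in doxycycline medium. Expression was induced by removing doxycycline for 24 h. Cells were then treated with compound for 2 h and lysed. Phosphorylated tau was measured in detergent-soluble extracts by AlphaLISA.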

[20] = Apparent permeability from basolateral to apical side in human Caco-2 cells
[21] = Apparent permeability from apical to basolateral side in human Caco-2 cells
[22] = Inhibition of AMPK at 10 uM by scintillation proximity assay; in short: as §1
[23] = Inhibition of PHK at 10 uM by scintillation proximity assay; in short: as §1
[24] = Selectivity ratio, IC50 for human CDK5/p25 by whole cell assay over IC50 for CDK5/p25

SMILES | Ratio IC50 [2] | IC50 [10] [nM] | further results
COc1ccc(CC(=O)Nc2cn([C@H]3C[C@@H](NC(C)=O)C3)cn2)cc1 | 7 | 9 | inhibition [1]: 94%; inhibition [3]: 39%; inhibition [4]: 89%; inhibition [5]: 92%; inhibition [6]: 100%; inhibition [7]: 94%; inhibition [8]: 101%; inhibition [9]: 47%; inhibition [11]: 55%; inhibition [12]: 7%
COc1ccc(CC(=O)Nc2cn(C3CCCCC3)cn2)cc1 | – | 748 | –
CC(=O)N(C)[C@H]1C[C@@H](n2cnc(NC(=O)Cc3cccc4ccccc34)c2)C1 | 15 | 107 | –
Cc1cccc(C(=O)N[C@H]2C[C@@H](n3cnc(NC(=O)Cc4cccc5ccccc45)c3)C2)n1 | – | 6 | Kp at 1 h [13]: 0.12; concentration at 1 h [14]: 34 ng/g; concentration at 1 h [15]: 280 ng/mL; concentration at 1 h [16]: 383 ng/g; Kp at 1 h [17]: 1.1; concentration at 1 h [18]: 336 ng/mL; IC50 [19]: 230 nM
O=C(Cc1ccccc1)Nc1ncc(C2CCC2)s1 | 1.5 | 64 | –
COc1ccc(CC(=O)Nc2cn(C(C)C)cn2)cc1 | – | 425 | –
CC(=O)N[C@H]1C[C@@H](n2cnc(NC(=O)Cc3cccc4ccccc34)c2)C1 | 17 | 8 | Papp B→A [20]: 17.5 ×10⁻⁶ cm/s; IC50 [19]: > 30000 nM; Papp A→B [21]: 1.5 ×10⁻⁶ cm/s
COc1ccc(CC(=O)Nc2cn([C@H]3C[C@@H](NS(C)(=O)=O)C3)cn2)cc1 | 6 | 178 | –
COc1ccc(CC(=O)Nc2cn(C3CC3)cn2)cc1 | – | 814 | –
NC(=O)[C@H]1C[C@@H](n2cnc(NC(=O)Cc3cccc4ccccc34)c2)C1 | 2 | 391 | –
COc1ccc(CC(=O)Nc2cn([C@H]3C[C@H](C(=O)OC)C3)cn2)cc1 | 0.2 | 4380 | –
COc1ccc(CC(=O)Nc2cn(C3CCC3)cn2)cc1 | – | 145 | inhibition [22]: 48%; inhibition [6]: 34%; inhibition [23]: 32%
COc1ccc(CC(=O)Nc2cn([C@H]3C[C@@H](C(=O)OC)C3)cn2)cc1 | 0.7 | 145 | –
O=C(Cc1cccc2ccccc12)Nc1cn([C@H]2C[C@@H](NC(=O)c3ccccn3)C2)cn1 | 20 | 14 | Papp B→A [20]: 21 ×10⁻⁶ cm/s; IC50 [19]: 1300 nM; Papp A→B [21]: 26 ×10⁻⁶ cm/s
COc1ccc(CC(=O)Nc2cn([C@H]3C[C@@H](O)C3)cn2)cc1 | 0.7 | 95 | –
COc1ccc(CC(=O)Nc2cn(C3CCCC3)cn2)cc1 | – | 154 | –
O=C(Cc1cccc2ccccc12)Nc1cn([C@H]2C[C@@H](NC(=O)c3cccc(Cl)n3)C2)cn1 | 34 | 6 | Ratio IC50 [24]: 100; IC50 [19]: 673 nM
COc1ccc(CC(=O)Nc2cn([C@H]3C[C@H](O)C3)cn2)cc1 | 0.7 | 1090 | –
O=C(Cc1ccccc1)Nc1cn(C2CCC2)cn1 | – | 500 | –
COc1ccc(CC(=O)Nc2cn(Cc3ccccc3)cn2)cc1 | – | 8640 | –
O=C(Cc1cccc2ccccc12)Nc1cn([C@H]2C[C@@H](NC(=O)c3cccnc3)C2)cn1 | 15 | 46 | IC50 [19]: > 30000 nM
O=C(Cc1cccc2ccccc12)Nc1cn([C@H]2C[C@@H](NC(=O)c3ccncc3)C2)cn1 | 11 | 28 | –
O=C(Cc1cccc2ccccc12)Nc1cn(C2CCC2)cn1 | – | 46 | –
COc1ccc(CC(=O)Nc2cn(C)cn2)cc1 | – | > 10000 | –
